Usually pIC50 stands for the IC50 on a negative log10 scale, so that one unit is a factor of ten. A high value points to a low IC50.

In one series the test system is RAW. In words: Inhibition of LPS and IFN-gamma-activated NO production in murine RAW 264.7 cells. The note with it: Mus musculus.
Series [1] is described as follows: Antioxidant activity assessed by ORAC assay. Format: functional. Summed up: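 Samples at several concentrations combined with potassium phosphate buffer (7.5 mM as added) and sodium fluorescein probe (63 nM as added), then preincubated 5 min at 37 °C. Reaction started with AAPH (12.8 mM as added). Fluorescence (ex 485/em 538 nm) read every 2 min until decay neared zero. Trolox standard. Done in triplicate, reported as mean ± SD in μmol Trolox equivalents per μmol sample.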

Series [2] has as its system Radical scavenging activity. In words: Antioxidant activity assessed by DPPH radical scavenging assay. The series is classed as functional. Summed up: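 Test samples at several concentrations in EtOH mixed 1:1 by volume with a 200 μM DPPH solution in EtOH. After 1 min shaking, incubated 30 min at room temperature in the dark, then A517 read. Sample-only wells without DPPH corrected for colour. Done in triplicate, reported as mean ± SD. IC50 is the sample concentration scavenging 50% of DPPH.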
On the technique in general: Loss of DPPH colour is used to gauge radical scavenging.

Series [3] can be described thus: Cytotoxicity against murine RAW 264.7 cells by MTT assay. Format: cell-based. The note with it: mouse. Summed up:
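MTT viability measured in RAW 264.7 cultures from the LPS/IFN-γ-stimulated NO assay, in duplicate, to flag cytotoxic concentration ranges.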
(Formazan colour is commonly taken as a measure of viable cells.)

pIC50: −log10 of the molar value. The source made the active and inactive calls. The calls are words filed in the database; no cut-off is given here.

Turning to `COc1cc(O)cc(CCc2ccc(O)c(OC)c2)c1` [GIGANTOL], the pIC50 in the series with RAW is 4.48; in series [2] it was 4.25. The outcome in series [1] was Active.

As to `COc1cc(CCc2cc(OC)c(O)c(OC)c2)ccc1O` [MOSCATILIN], the negative logarithm of the IC50 (pIC50) in the series on RAW is 4.43; in series [2], 4.84. Also, the outcome in series [1] was Active.

For `COc1cccc(CCc2cc(OC)c(O)c3c2C(Cc2cccc(OC)c2)c2cc(O)c(O)c(OC)c2O3)c1` (stereo not given) [NOBILIN E], the pIC50 was 4.72 in the series with RAW and 4.68 in series [2].

In the case of `COc1cc(O)cc2c1-c1ccc(O)cc1C2=O` [NOBILONE], the pIC50 with RAW is 4.42; in series [2], under 3.70. Also, in series [1], the result was Active.

As to `O=C1O[C@H]([C@@H](O)CO)C(O)=C1O` [ASCORBIC ACID], the pIC50 in series [2] is 4.74.

Regarding `COc1cc(CCc2cc(OC)c(OC)c(OC)c2)ccc1O`, the Activity entry in series [3] was “Toxic”. Also, the outcome in series [1] was Active. Besides, the pIC50 in series [2] was 4.66.

Regarding `COc1cc(CC(O)c2cc(OC)c(O)c(OC)c2)ccc1O` (stereo not given) [NOBILIN D], the pIC50 in the series on RAW was 4.82; in series [2], 4.70. For the same compound, the outcome in series [1] was Active.

`COc1cccc(CCc2cc(O)c(O)c(OC)c2)c1` showed a pIC50 in series [2] of 4.39.

On to `COc1ccc(CCc2cc(OC)c(OC)c(OC)c2)cc1OC`, for which the values for the pIC50 (in the series on RAW; in series [2]) were 4.32 and under 3.70, respectively. In addition, in series [1], the result was inactive.

For the compound `COc1ccc(CCc2cc(OC)c(O)c(OC)c2)cc1OC`, the Activity result in series [3] is “Toxic”. The result in series [1] was Active. The same compound had a pIC50 in series [2] of 4.85.

`COc1cc(O)cc2c1-c1c(O)ccc(O)c1C2=O`: the values for the pIC50 (in the series with RAW; in series [2]) were 4.87 and 4.79, respectively. Also, in series [1], the result was Active.

Regarding `Cc1cc(C(C)(C)C)c(O)c(C(C)(C)C)c1` [BUTYLATED HYDROXYTOLUENE], the pIC50 in series [2] was 4.04.

In turn, `Oc1ccc(/C=C/c2cc(O)cc(O)c2)cc1` [RESVERATROL] had a pIC50 in the series with RAW of 4.63.

For the origin of these results see ChEMBL document CHEMBL1138407, “Bioactive bibenzyl derivatives and fluorenones from Dendrobium nobile” (J Nat Prod, 2007).
